Data from ChEMBL document CHEMBL3751796, “Structure-Based Discovery of Novel Cyclophilin A Inhibitors for the Treatment of Hepatitis C Virus Infections” (J Med Chem, 2015).
The source made the active and inactive calls. No cut-off for these calls is given here.

Assays:
[1] = target: T1, Peptidyl-prolyl cis-trans isomerase A (Homo sapiens, UniProt P62937); assay: Inhibition of human Cyclophilin A interaction with HCV genotype 1b Con1 NS5A in human Huh7.5 cells after 72 hrs by mammalian two-hybrid assay; assay type: cell-based; conditions: Huh-7
Target sequence in this assay (P62937 whole entry, looked up): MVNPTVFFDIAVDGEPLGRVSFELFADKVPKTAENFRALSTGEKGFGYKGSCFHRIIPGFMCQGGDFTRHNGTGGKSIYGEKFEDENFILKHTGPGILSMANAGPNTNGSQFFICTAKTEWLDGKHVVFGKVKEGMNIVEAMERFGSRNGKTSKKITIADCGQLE

[2] = target: T1, Peptidyl-prolyl cis-trans isomerase A; assay: Inhibition of human Cyclophilin A interaction with HCV genotype 1b Con1 NS5A in human Huh7.5 cells at 2 uM by co-immunoprecipitation assay; assay type: cell-based; conditions: Huh-7
Target sequence in this assay (P62937 whole entry, looked up): as above

Hepatitis C virus [3] = assay: Antiviral activity against HCV genotype 1b Con1 infected in human Huh7.5 cells assessed as stimulation of STAT2 expression at 2 uM incubated up to 96 hrs by Western blot analysis; assay type: functional, organism-based; conditions: Hepacivirus hominis, isolate Con1, Huh-7, TDE = time-dependent effect
[4] = target: T1, Peptidyl-prolyl cis-trans isomerase A; assay: Inhibition of human Cyclophilin A interaction with HCV genotype 1b Con1 NS5B in human Huh7.5 cells after 72 hrs by mammalian two-hybrid assay; assay type: cell-based; conditions: Huh-7
Target sequence in this assay (P62937 whole entry, looked up): as above

[5] = target: T1, Peptidyl-prolyl cis-trans isomerase A; assay: Inhibition of Cyclophilin A in human Huh7.5 cells infected with HCV assessed as reduction in viral RNA replication level at 0.5 to 4 uM by luciferase reporter gene assay; assay type: cell-based; conditions: Huh-7
In short: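 Huh7.5 cells infected with JFH1-Luc (Renilla luciferase reporter) virus at MOI 0.004 for 5 h at 37 °C, with or without test chemicals. Renilla luciferase activity was read from cell lysates on day 3 postinfection.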
Target sequence in this assay (P62937 whole entry, looked up): as above

Hepatitis C virus [6] = assay: Antiviral activity against HCV genotype 1b Con1 infected in human Huh7.5 cells assessed as stimulation of ISG15 expression at 2 uM incubated up to 96 hrs by Western blot analysis; assay type: functional, organism-based; conditions: Hepacivirus hominis, isolate Con1, Huh-7, TDE = time-dependent effect
Hepatitis C virus [7] = assay: Antiviral activity against HCV genotype 1b Con1 infected in human Huh7 cells xenografted in immunodeficient NOD/SCID mouse assessed as inhibition of NS5A expression in liver at 50 mg/kg, ip up to 14 days by DAPI staining based confocal microscopy; assay type: functional, organism-based; conditions: Hepacivirus hominis, isolate Con1, Huh-7
In short: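 Replicon-engrafted NOD/SCID mice, 50 mg/kg ip for 14 days from week 6, n=5. Paraffin liver sections incubated overnight at 4 °C with anti-human hepatocyte (Hep par 1) and anti-NS5A antibodies (1:50). Alexa 488/546 secondaries 1:100 for 2 h, DAPI 5 min, then confocal imaging.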

Hepatitis C virus [8] = assay: Antiviral activity against HCV genotype 1b Con1 infected in human Huh7.5 cells assessed as inhibition of NS5B expression in membrane fractions at 2 uM by Western blot analysis; assay type: functional, organism-based; conditions: Hepacivirus hominis, isolate Con1, Huh-7
In short: (§1)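 Con1b replicon cells treated with 2 μM. Total lysates, and a membrane fraction prepared by hypotonic buffer, dounce homogenization, 220g spin and then 68 000g for 1 h at 4 °C, analyzed by Western blot for NS5A and NS5B.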

Hepatitis C virus [9] = assay: Antiviral activity against HCV genotype 1b Con1 infected in human Huh7.5 cells assessed as stimulation of IRF9 mRNA expression at 2 uM incubated up to 96 hrs by qRT-PCR method; assay type: functional, organism-based; conditions: Hepacivirus hominis, isolate Con1, Huh-7, TDE = time-dependent effect
In short: (§2)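 mRNA measured by SYBR Green qRT-PCR using the 2^−ΔΔCT method, normalized to GAPDH and expressed as fold change vs controls.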

Mus musculus [10] = assay: Hepatotoxicity in BALB/c mouse assessed as changes in serum alanine transaminase level at 50 mg/kg, iv for 2 weeks by GPT kit assay; assay type: toxicity, organism-based; conditions: in vivo, 336 h
Hepatitis C virus [11] = assay: Antiviral activity against HCV infected in human Huh7.5 cells assessed as inhibition of HCV-specific RNA by qRT-PCR method in presence of telaprevir; assay type: functional, organism-based; conditions: Hepacivirus hominis; Huh-7
Hepatitis C virus [12] = assay: Antiviral activity against HCV genotype 1b Con1 infected in human Huh7.5 cells assessed as inhibition of NS5B expression in total cell lysate at 2 uM by Western blot analysis; assay type: functional, organism-based; conditions: Hepacivirus hominis, isolate Con1, Huh-7; in short: as §1
Mus musculus [13] = assay: Hepatotoxicity in BALB/c mouse assessed as changes in serum aspartate transaminase level at 50 mg/kg, iv for 2 weeks by GOT kit assay; assay type: toxicity, organism-based; conditions: in vivo, 336 h
[14] = Cytotoxicity against HCV infected human Huh7.5 cells assessed as cell death by MTT assay in presence of telaprevir; assay type: cell-based; conditions: huh-7
Hepatitis C virus [15] = assay: Antiviral activity against HCV genotype 1b Con1 infected in human Huh7.5 cells assessed as stimulation of STAT1 mRNA expression at 2 uM incubated up to 96 hrs by qRT-PCR method; assay type: functional, organism-based; conditions: Hepacivirus hominis, isolate Con1, Huh-7, TDE = time-dependent effect; in short: as §2
[16] = Cytotoxicity against mock-infected human Huh7.5 cells assessed as reduction in cell viability incubated for 5 hrs by MTT assay; assay type: cell-based, Huh-7; conditions: mock-infected Huh7.5 cells
In short: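 Mock-infected Huh7.5 cells run alongside the JFH1-Luc antiviral assay with 3-fold serial dilutions. Viability read by MTT assay to give CC50.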

Hepatitis C virus [17] = assay: Antiviral activity against HCV genotype 1b Con1 infected in human Huh7.5 cells assessed as stimulation of STAT1 expression at 2 uM incubated up to 96 hrs by Western blot analysis; assay type: functional, organism-based; conditions: Hepacivirus hominis, isolate Con1, Huh-7, TDE = time-dependent effect
Hepatitis C virus [18] = assay: Antiviral activity against HCV infected in human Huh7.5 cells assessed as inhibition of IL-8 level by ELISA in presence of telaprevir; assay type: functional, organism-based; conditions: Hepacivirus hominis; Huh-7
[19] = target: T1, Peptidyl-prolyl cis-trans isomerase A
Target sequence in this assay (P62937 whole entry): as the sequence (P62937 whole entry, looked up) above

[20] = target: T1, Peptidyl-prolyl cis-trans isomerase A; assay: Inhibition of human Cyclophilin A interaction with HCV genotype 1b Con1 NS5B in human Huh7.5 cells at 2 uM by co-immunoprecipitation assay; assay type: cell-based; conditions: Huh-7
Target sequence in this assay (P62937 whole entry, looked up): as above

Hepatitis C virus [21] = assay: Antiviral activity against HCV genotype 1b Con1 infected in human Huh7.5 cells assessed as stimulation of OAS1 expression at 2 uM incubated up to 96 hrs by Western blot analysis; assay type: functional, organism-based; conditions: Hepacivirus hominis, isolate Con1, Huh-7, TDE = time-dependent effect
Hepatitis C virus [22] = assay: Antiviral activity against HCV genotype 1b Con1 infected in human Huh7.5 cells assessed as reduction of IL-8 level at 2 uM incubated up to 96 hrs by ELISA; assay type: functional, organism-based; conditions: Hepacivirus hominis, isolate Con1, Huh-7, TDE = time-dependent effect
In short: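 Con1b replicon cells, 2 × 10^6/well, treated with 2 μM for up to 4 days at 37 °C. Pooled culture media assayed for IL-8 and IFN-α by ELISA.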

[23] = Cytotoxicity against HCV infected human Huh7.5 cells assessed as cell death by MTT assay in presence of ribavirin; assay type: cell-based; conditions: huh-7
Hepatitis C virus [24] = assay: Antiviral activity against HCV infected in human Huh7.5 cells assessed as inhibition of IL-8 level by ELISA in presence of IFN-alpha; assay type: functional, organism-based; conditions: Hepacivirus hominis; Huh-7
[25] = Cytotoxicity against HCV genotype 2a JFH1 infected human Huh7.5 cells expressing GFP-fused NS5A assessed as reduction in cell viability measured 72 hrs post infection by hoechst 33342 staining based confocal microscopy; design: species or system Huh-7
[26] = Cytotoxicity against BALB/c mouse splenocytes assessed as reduction in cell viability at 1 to 10 uM; assay type: cell-based; conditions: splenocyte
Hepatitis C virus [27] = assay: Antiviral activity against HCV genotype 1b Con1 infected in human Huh7.5 cells assessed as stimulation of ISG15 mRNA expression at 2 uM incubated up to 96 hrs by qRT-PCR method; assay type: functional, organism-based; conditions: Hepacivirus hominis, isolate Con1, Huh-7, TDE = time-dependent effect; in short: as §2
[28] = target: T1, Peptidyl-prolyl cis-trans isomerase A; assay: Inhibition of recombinant GST-tagged Cyclophilin A (unknown origin) interaction with HCV GST-tagged NS5A at 2 to 4 uM by GST pulldown assay
Target sequence in this assay (P62937 whole entry, looked up): as above

## COc1cc(C(C(=O)NC2CCCCC2)N(C(=O)Cc2c[nH]c3ccccc23)c2ccc(C(C)C)cc2)cc(OC)c1OC (stereo not drawn)
[1]
  inhibition: Active
[2]
  inhibition: Active
Hepatitis C virus [3]
  Activity: tde
[4]
  inhibition: Active
[5]
  inhibition: Active
Hepatitis C virus [6]
  Activity: tde
Hepatitis C virus [7]
  inhibition: Active
Hepatitis C virus [8]
  inhibition: Active
Hepatitis C virus [9]
  Activity: tde
Mus musculus [10]
  Activity: Non-toxic
Hepatitis C virus [11]
  inhibition: Active
Hepatitis C virus [12]
  inhibition: Active
Mus musculus [13]
  Activity: Non-toxic
[14]
  Activity: Non-toxic
Hepatitis C virus [15]
  Activity: tde
[16]
  CC50 at 5 h: > 100 µM
Hepatitis C virus [17]
  Activity: tde
Hepatitis C virus [18]
  inhibition: Active
[19]
  Kd: 0.57 µM
[20]
  inhibition: Active
Hepatitis C virus [21]
  Activity: tde
Hepatitis C virus [22]
  Activity: tde
[23]
  Activity: Non-toxic
Hepatitis C virus [24]
  inhibition: Active
[25]
  CC50 at 72 h: 22.3 µM
[26]
  Activity: Non-toxic
Hepatitis C virus [27]
  Activity: tde
[28]
  inhibition: Active
